pIC50: −log10 of the molar value. Calls of active or inactive are those of the source. The rule behind the calls is not given here.

Usually pIC50 stands for the negative decadic logarithm of the IC50, by convention in mol/L. As a reminder, the Cmax is the maximum level reached in the sampled fluid or tissue. As a reminder, the Tmax is the time from dosing to the highest level. For orientation: MRT means a mean duration of stay, worked out from the concentration-time curve. A word on the AUC(0-t): it is the area under the concentration-time curve up to a stated or last time point. For orientation: clearance means the volume of plasma or blood freed of the substance per unit of time. By AUC(0-inf) is commonly meant total exposure, with the tail of the curve extrapolated. As usually defined, the MRT inf is the average time that molecules of a dose stay in the body. Broadly, the half-life is the time in which the quantity being followed falls by half.

For one series, the system named is MCF7. Description: Antiproliferative activity against human MCF7 cells assessed inhibition of cell growth incubated for 72 hrs by SRB assay. Type of series: functional, cell-based. Particulars: MCF7, 72 h. A general note: In SRB staining, fixed cells bind dye roughly in proportion to their protein.
The nature of series [1]: Chronic toxicity in male Beagle dog at 3 to 18 mg/kg,iv administered once per week for 30 days. The note with it: in vivo, 720 h, dose 3-18 mg/kg, time 30 day. The series is classed as organism-based, Canis lupus familiaris. In short, it runs like this: (§1)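 Long-term toxicity: rats given iv 2, 4 or 8 mg/kg and dogs 3, 6 or 18 mg/kg once weekly over 30 days; toxicokinetics recorded; highest non-severely toxic dose determined by sex.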

A short description of series [2]: Cmax in female Beagle dog at 1 mg/kg,iv measured upto 24 hrs. Also on record: dose 1 mg/kg, time < 24 hrs, route iv. Particulars: in vivo. The series is classed as ADME, organism-based, Canis lupus familiaris. The method, boiled down:
(§2)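 Beagle dogs were given a single iv infusion at 1, 2 or 4 mg/kg. Plasma parent drug and released docetaxel were followed over time. Cmax, Tmax, AUC, MRT, t1/2, CL and Vss were reported by sex and for all dogs combined.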

The nature of series [3]: Tmax in male rat at 4 mg/kg,iv measured upto 24 hrs. The series is classed as ADME, organism-based. The note with it: in vivo.
Series [4] in a line: MRT in mouse plasma implanted with mouse 4T1 cells at 10 mg/kg,iv measured upto 72 hrs. Type of series: ADME, organism-based.
Series [5] is described as follows: AUC (0-t) in mouse tumor implanted with mouse 4T1 cells at 10 mg/kg,iv measured upto 72 hrs. Type of series: ADME, organism-based, Neoplasm. Also on record: time < 72 hrs, dose 10 mg/kg, route iv. The method, boiled down:
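4T1 tumor-bearing mice (4T1 cells implanted in the mammary fat pad) received a single iv dose of 10 mg/kg. Plasma and tumor tissue were sampled up to 72 h, with n = 6. Levels of parent and of released docetaxel were measured. AUC came from noncompartmental analysis, reported as mean ± SD.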

Series [6] in a line: Clearance in male Beagle dog at 2 mg/kg,iv measured upto 24 hrs. Type of series: ADME, organism-based, Canis lupus familiaris. Particulars: in vivo. The method, boiled down: as §2
The nature of series [7]: AUC (0-infinity) in female Beagle dog at 2 mg/kg,iv measured upto 24 hrs. The series is classed as ADME, organism-based, Canis lupus familiaris. Also on record: time < 24 hrs, dose 2 mg/kg, route iv. The note with it: in vivo. The method, boiled down:
(§3)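 Single iv dose: rats 2, 4 or 8 mg/kg by intravenous injection; Beagle dogs 1, 2 or 4 mg/kg by intravenous infusion. Plasma concentration–time data were analysed by sex and pooled. Reported parameters: Cmax, Tmax, AUC0−t, AUC0−∞, MRT0−∞, t1/2, CL, Vss, given as mean ± SD.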

The nature of series [8]: Tmax in female rat at 8 mg/kg,iv measured upto 24 hrs. Type of series: ADME, organism-based. Particulars: in vivo.
Series [9] in a line: Volume of distribution at steady state in female Beagle dog at 1 mg/kg,iv measured upto 24 hrs. Type of series: ADME, organism-based, Canis lupus familiaris. Particulars: in vivo, read-out: Vdss.
Series [10] deals with 4T1. Description: Synergistic antitumor activity against mouse 4T1 cells xenografted with BALB/c mouse assessed as decrease in lung metastasis at 10 mg/kg,iv administrated in combination with doxorubicin once per week for 4 weeks. Type of series: functional, organism-based.
Series [11] in a line: Chronic toxicity in male Sprague-Dawley rat at 2 to 8 mg/kg,iv administered once per week for 30 days. Type of series: organism-based. The note with it: in vivo, 720 h, dose 2-8 mg/kg, time 30 day. The method, boiled down:
as §1

The nature of series [12]: Drug metabolism in rat bile assessed as metabolite docetaxel formation at 4 mg/kg,iv measured after 24 hrs. Type of series: ADME, organism-based. Particulars: in vivo.
The nature of series [13]: Cmax in rat at 8 mg/kg,iv measured upto 24 hrs. Type of series: ADME, organism-based. Also on record: time < 24 hrs, dose 8 mg/kg, route iv. The note with it: in vivo. In short, it runs like this: (§4)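 Rats were given a single iv injection at 2, 4 or 8 mg/kg. Plasma parent drug and released docetaxel were followed over time. Cmax, Tmax, AUC, MRT, t1/2, CL and Vss were reported for males, females and all animals combined.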

The nature of series [14]: Clearance in female rat at 2 mg/kg,iv measured upto 24 hrs. The series is classed as ADME, organism-based. Particulars: in vivo. The method, boiled down: as §4
Series [15] can be described thus: Cmax in male Beagle dog at 2 mg/kg,iv measured upto 24 hrs. Type of series: ADME, organism-based, Canis lupus familiaris. Particulars: in vivo. Also on record: dose 2 mg/kg, time < 24 hrs, route iv. In short, it runs like this: as §2
The test system of series [16] is 4T1. Description: Synergistic antitumor activity against mouse 4T1 cells xenografted with BALB/c mouse assessed as decrease in tumor weight at 10 mg/kg,iv administrated in combination with doxorubicin once per week for 4 weeks. Type of series: functional, organism-based.
Series [17] in a line: MRT (0 to infinity) in rat at 8 mg/kg,iv measured upto 24 hrs. Type of series: ADME, organism-based. Particulars: in vivo.
Another series deals with Cytochrome P450 2C9 (Homo sapiens, UniProt P11712). Description: Inhibition of CYP2C9 in human liver microsomes using probe substrate at 0.1 to 100 uM in presence of NADPH. The series is classed as ADME, Microsome. The note with it: dose 0.1-100 µM.
Cytochrome P450 2C9, sequence (P11712 whole entry): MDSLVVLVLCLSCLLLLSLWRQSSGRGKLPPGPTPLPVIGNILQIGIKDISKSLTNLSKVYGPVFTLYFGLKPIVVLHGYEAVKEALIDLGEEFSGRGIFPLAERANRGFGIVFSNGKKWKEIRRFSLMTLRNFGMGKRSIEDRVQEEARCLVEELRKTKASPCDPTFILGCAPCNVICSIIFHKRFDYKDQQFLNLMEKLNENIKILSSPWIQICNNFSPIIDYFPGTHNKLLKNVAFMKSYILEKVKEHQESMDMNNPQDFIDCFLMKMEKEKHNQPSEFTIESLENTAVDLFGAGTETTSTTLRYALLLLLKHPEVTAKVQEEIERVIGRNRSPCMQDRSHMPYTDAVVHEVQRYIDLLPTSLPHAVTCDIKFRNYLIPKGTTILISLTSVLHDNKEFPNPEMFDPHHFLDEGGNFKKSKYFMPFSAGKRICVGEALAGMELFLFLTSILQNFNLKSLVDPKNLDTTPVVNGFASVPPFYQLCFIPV
Series [18] is described as follows: AUC (0-infinity) in male Beagle dog at 4 mg/kg,iv measured upto 24 hrs. Type of series: ADME, organism-based, Canis lupus familiaris. Also on record: dose 4 mg/kg, time < 24 hrs, route iv. The note with it: in vivo. The method, boiled down: as §3
Series [19] is described as follows: Clearance in female Beagle dog at 1 mg/kg,iv measured upto 24 hrs. The series is classed as ADME, organism-based, Canis lupus familiaris. Particulars: in vivo. In short, it runs like this: as §2
Series [20] is described as follows: Tmax in Beagle dog at 2 mg/kg,iv measured upto 24 hrs. The series is classed as ADME, organism-based, Canis lupus familiaris. The note with it: in vivo.
Series [21] can be described thus: MRT (0 to infinity) in female Beagle dog at 1 mg/kg,iv measured upto 24 hrs. The series is classed as ADME, organism-based, Canis lupus familiaris. The note with it: in vivo.
Series [22] can be described thus: MRT (0 to infinity) in Beagle dog at 2 mg/kg,iv measured upto 24 hrs. Type of series: ADME, organism-based, Canis lupus familiaris. The note with it: in vivo.
Series [23] is described as follows: Toxicity in BALB/c mouse xenografted with human NCI-H1975 cells assessed as side effects at 10 mg/kg,iv administrated once per week for 3 weeks. The series is classed as organism-based. Particulars: in vivo, 504 h.
Series [24] in a line: Volume of distribution at steady state in male Beagle dog at 1 mg/kg,iv measured upto 24 hrs. The series is classed as ADME, organism-based, Canis lupus familiaris. The note with it: in vivo, read-out: Vdss.
A short description of series [25]: Half life in Beagle dog at 1 mg/kg,iv measured upto 24 hrs. Type of series: ADME, organism-based, Canis lupus familiaris. Particulars: in vivo.
In series [26] the test system is 4T1. Description: Antitumor activity against mouse 4T1 cells xenografted with BALB/c mouse assessed as reduction lung metastatic nodules at 5 to 20 mg/kg,iv administrated once per week for 4 weeks. The note with it: dose 5-20 mg/kg. Type of series: functional, organism-based. The method, boiled down:
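4T1 cells injected into the mammary fat pad of BALB/c mice; iv saline vehicle or 5, 10 or 20 mg/kg once weekly for 4 weeks; body weight, tumour volume, tumour weight, lung metastatic nodule count and metastasis score recorded; n = 10, mean ± SEM, ANOVA and Student's t test.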

Series [27] is described as follows: Drug metabolism in monkey hepatocytes assessed as MDA-205 metabolite formation at 20 uM incubated for 180 mins. The note with it: rhesus monkey, 3 h. The series is classed as ADME, cell-based, Macaca mulatta, Hepatocyte.
Series [28] in a line: Drug metabolism in dog hepatocytes assessed as MDA-205 metabolite formation at 20 uM incubated for 180 mins. Type of series: ADME, cell-based, Canis lupus familiaris, Hepatocyte. The note with it: 3 h.
Series [29] concerns 4T1. Description: Antitumor activity against mouse 4T1 cells implanted in BALB/c mouse assessed as decrease in spleen MDSC cells at 5.7 mg/kg,iv measured after 28 days (reference value: 38%). Particulars: time 28 day. Type of series: functional. Also on record: scale not given: the % may be the effect or the level left. In short, it runs like this:
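Splenocytes taken from 4T1 fat-pad tumor-bearing BALB/c mice after 28 days of tumor growth with weekly iv dosing. Cells stained with anti-CD11b PE and anti-Gr-1 FITC, and the Gr-1+CD11b+ percentage scored by flow cytometry. Eight mice per treated group, five naive. Mean ± SEM.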

The subject of series [30] is 4T1. Put plainly: Antitumor activity against mouse 4T1 cells implanted in BALB/c mouse assessed as decrease in spleen MMP2 expression level at 5.7 mg/kg,iv administrated once per week for 4 weeks in presence of compound 5b by western blot assay. Type of series: functional, organism-based. The method, boiled down:
(§5)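 4T1 cells injected into mammary fat pads of BALB/c mice. Saline vehicle or test article given iv once weekly for 4 weeks. Spleen, lung and tumor lysates immunoblotted for MMP2/MMP9 with β-actin as loading control. Bands averaged over five mice per group, representative of two independent experiments.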
A general note: A western blot detects proteins with antibodies after separation by electrophoresis.

Series [31] in a line: Toxicity in BALB/c mouse injected with mouse 4T1 cells assessed as body weight loss at 5.7 mg/kg,iv in presence of compound 5b administrated once per week for 4 weeks. The series is classed as organism-based. The note with it: in vivo, 672 h.
For series [32], the system named is 4T1. Description: Antitumor activity against mouse 4T1 cells implanted in BALB/c mouse assessed as decrease in tumor MMP9 expression level at 5.7 mg/kg,iv administrated once per week for 4 weeks by western blot assay. The series is classed as functional, organism-based. The method, boiled down: as §5

For the molecule `CC(=O)O[C@@]12CO[C@@H]1C[C@H](O)[C@@]1(C)C(=O)[C@H](O)C3=C(C)[C@@H](OC(=O)[C@H](OC(=O)CCC(=O)NCCCC[C@H](NC(=O)CC[C@@H](NC(=O)[C@H](C)NC(=O)/C=C/c4ccc(F)cc4Cl)C(N)=O)C(=O)O)[C@@H](NC(=O)OC(C)(C)C)c4ccccc4)C[C@@](O)([C@@H](OC(=O)c4ccccc4)[C@H]21)C3(C)C`, in the series with MCF7, the negative logarithm of the IC50 (pIC50) is 7.79. Besides, the Activity entry in series [1] is “Non-Toxic”; in [11] it was “Toxic”; in series [23] it was “Non-Toxic”. In addition, the maximum concentration (Cmax) in series [2] was 4020 ng/mL; in [13], 62.2 µg/mL; in [15] it was 10800 ng/mL. In addition, the values for the time of peak concentration (Tmax) in series [3], in series [8] and in series [20] were 4.98 min, 4.98 min and 30 min, respectively. Also, in series [4], the MRT is 27 min. The molecule also returned an AUC(0-t) at 72 h in [5] of 0.11 µM·h. In addition, the clearance turned out to be 7.13 mL/min/kg in series [6], 7.73 mL/min/kg in series [14] and 11.2 mL/min/kg in [19]. Besides, the total exposure AUC(0-inf) in [7] came to 7020 ng·h/mL; in series [18] it was 15300 ng·h/mL. Besides, the Vd worked out at 0.204 L/kg in [9] and 0.134 L/kg in series [24]. Moreover, the outcome in the series with 4T1 [10], in the series with 4T1 [16] and in the series on 4T1 [26] was Active. In addition, the Drug metabolism entry in [12], in series [27] and in [28] was “Metabolite_Detected” in each case. Further, the mean residence time MRT inf is 33.1 min in [17], 18.4 min in [21] and 14.2 min in [22]. On Cytochrome P450 2C9, the “inhibition (INH)” value is “Not Active”. The molecule also showed a half-life in series [25] of 21.3 min.

For the molecule `CC(=O)O[C@@]12CO[C@@H]1C[C@H](O)[C@@]1(C)C(=O)[C@H](O)C3=C(C)[C@@H](OC(=O)[C@H](O)[C@@H](NC(=O)OC(C)(C)C)c4ccccc4)C[C@@](O)([C@@H](OC(=O)c4ccccc4)[C@H]21)C3(C)C` [DOCETAXEL ANHYDROUS], the Activity in the series on 4T1 [29] is listed as 36.4%; in series [31], “Non-Toxic”. In addition, the outcome in the series on 4T1 [30] and with 4T1 [32] was inactive.

Source of the values: ChEMBL document CHEMBL5252546, “Salutaxel, a Conjugate of Docetaxel and a Muramyl Dipeptide (MDP) Analogue, Acts as Multifunctional Prodrug That Inhibits Tumor Growth and Metastasis” (J Med Chem, 2018).
